Each structure is given as a SMILES string. Activity calls are given as the source filed them. No cut-off for these calls is given here.

The values below come from ChEMBL document CHEMBL5260793, “Novel pyrazolo[3,4-d]pyrimidine with 4-(1H-benzimidazol-2-yl)-phenylamine as broad spectrum anticancer agents: Synthesis, cell based assay, topoisomerase inhibition, DNA intercalation and bovine serum albumin studies” (Eur J Med Chem, 2017).

In assay [1] the test system is Panel breast (Carcinoma cell lines). As to the kind of experiment: Anticancer activity against human Panel breast (Carcinoma cell lines) assessed as lethality incubated for 48 hrs by Sulphorhodamine B assay. Format: functional. Particulars: read-out: LC50 (the source's name). (In general: Sulforhodamine B stains cellular protein and so reports cell mass.)
Assay [2] has as its system Panel ovarian (Carcinoma cell lines). The experiment in a line: Anticancer activity against human Panel ovarian (Carcinoma cell lines) assessed as total growth inhibition incubated for 48 hrs by Sulphorhodamine B assay. In kind it is functional.
Assay [3] shares this test system. The experiment in a line: Anticancer activity against human Panel ovarian (Carcinoma cell lines) assessed as lethality incubated for 48 hrs by Sulphorhodamine B assay. In kind it is functional.
In assay [4] the test system is Panel melanoma (Carcinoma cell lines). As to the kind of experiment: Anticancer activity against human Panel melanoma (Carcinoma cell lines) assessed as total growth inhibition incubated for 48 hrs by Sulphorhodamine B assay. In kind it is functional. The method, boiled down:
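NCI-60 five-dose screen. Cells in RPMI 1640 with 5% FBS and 2 mM L-glutamine were plated at 5,000–40,000 cells/well and held 24 h before dosing. Compounds came from DMSO stocks and were given at five concentrations (10-fold or ½-log dilutions) for 48 h at 37 °C. Adherent cells were TCA-fixed and stained with SRB; A515 was read. GI50 was set from growth = 50% and TGI from Ti = Tz, using Tz/C/Ti.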

A short description of assay [5]: Anticancer activity against human Non-small cell lung cancer cell line assessed as lethality incubated for 48 hrs by Sulphorhodamine B assay. In kind it is functional.
Assay [6] addresses T1, DNA topoisomerase 1 (Homo sapiens) (UniProt P11387).
T1 sequence (whole entry): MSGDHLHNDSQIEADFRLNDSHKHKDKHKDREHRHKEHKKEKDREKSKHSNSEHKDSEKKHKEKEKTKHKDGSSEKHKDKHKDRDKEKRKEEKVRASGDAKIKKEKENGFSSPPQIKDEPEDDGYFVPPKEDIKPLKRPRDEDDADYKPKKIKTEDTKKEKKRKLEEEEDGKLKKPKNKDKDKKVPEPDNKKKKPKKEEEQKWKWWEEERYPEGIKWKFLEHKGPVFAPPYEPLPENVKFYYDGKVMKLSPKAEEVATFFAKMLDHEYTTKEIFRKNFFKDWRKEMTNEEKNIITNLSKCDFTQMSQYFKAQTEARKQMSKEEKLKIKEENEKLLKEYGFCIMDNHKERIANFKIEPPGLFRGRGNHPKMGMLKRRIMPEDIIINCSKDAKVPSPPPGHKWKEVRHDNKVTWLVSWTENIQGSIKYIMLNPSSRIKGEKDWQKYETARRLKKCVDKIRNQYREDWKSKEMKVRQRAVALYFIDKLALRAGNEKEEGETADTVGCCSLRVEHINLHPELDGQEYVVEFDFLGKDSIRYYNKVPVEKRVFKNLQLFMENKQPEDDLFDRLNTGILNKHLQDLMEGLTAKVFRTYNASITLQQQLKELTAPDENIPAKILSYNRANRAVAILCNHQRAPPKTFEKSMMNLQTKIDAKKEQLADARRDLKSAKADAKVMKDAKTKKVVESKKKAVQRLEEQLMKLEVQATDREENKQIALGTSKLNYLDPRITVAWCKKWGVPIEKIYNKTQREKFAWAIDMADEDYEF
As to the kind of experiment: Inhibition of human DNA topoisomerase I mediated supercoiled pHOT1 plasmid DNA relaxation upto 100 uM incubated for 30 mins by ethidium bromide staining based agarose gel electrophoresis analysis.

The target in assay [7] is DNA topoisomerase 2-alpha (Homo sapiens) (UniProt P11388). As to the kind of experiment: Inhibition of human DNA topoisomerase II-alpha mediated supercoiled pHOT1 plasmid DNA relaxation at 50 uM incubated for 30 mins by ethidium bromide staining based agarose gel electrophoresis analysis. An outline of the steps: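 Reaction buffer: 50 mM Tris-Cl pH 8.0, 120 mM KCl, 10 mM MgCl2, 0.5 mM ATP, 0.5 mM DTT. Each reaction held 500 ng supercoiled pHOT1 and 1 U human Topo IIα, with compound at 10–100 μM, for 30 min at 37 °C. Reactions were stopped with glycerol/EDTA/bromophenol blue, run on 1% agarose in TBE, and stained with ethidium bromide. Etoposide 25 μM was the positive control.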
Sequence of DNA topoisomerase 2-alpha (Homo sapiens) (P11388 whole entry): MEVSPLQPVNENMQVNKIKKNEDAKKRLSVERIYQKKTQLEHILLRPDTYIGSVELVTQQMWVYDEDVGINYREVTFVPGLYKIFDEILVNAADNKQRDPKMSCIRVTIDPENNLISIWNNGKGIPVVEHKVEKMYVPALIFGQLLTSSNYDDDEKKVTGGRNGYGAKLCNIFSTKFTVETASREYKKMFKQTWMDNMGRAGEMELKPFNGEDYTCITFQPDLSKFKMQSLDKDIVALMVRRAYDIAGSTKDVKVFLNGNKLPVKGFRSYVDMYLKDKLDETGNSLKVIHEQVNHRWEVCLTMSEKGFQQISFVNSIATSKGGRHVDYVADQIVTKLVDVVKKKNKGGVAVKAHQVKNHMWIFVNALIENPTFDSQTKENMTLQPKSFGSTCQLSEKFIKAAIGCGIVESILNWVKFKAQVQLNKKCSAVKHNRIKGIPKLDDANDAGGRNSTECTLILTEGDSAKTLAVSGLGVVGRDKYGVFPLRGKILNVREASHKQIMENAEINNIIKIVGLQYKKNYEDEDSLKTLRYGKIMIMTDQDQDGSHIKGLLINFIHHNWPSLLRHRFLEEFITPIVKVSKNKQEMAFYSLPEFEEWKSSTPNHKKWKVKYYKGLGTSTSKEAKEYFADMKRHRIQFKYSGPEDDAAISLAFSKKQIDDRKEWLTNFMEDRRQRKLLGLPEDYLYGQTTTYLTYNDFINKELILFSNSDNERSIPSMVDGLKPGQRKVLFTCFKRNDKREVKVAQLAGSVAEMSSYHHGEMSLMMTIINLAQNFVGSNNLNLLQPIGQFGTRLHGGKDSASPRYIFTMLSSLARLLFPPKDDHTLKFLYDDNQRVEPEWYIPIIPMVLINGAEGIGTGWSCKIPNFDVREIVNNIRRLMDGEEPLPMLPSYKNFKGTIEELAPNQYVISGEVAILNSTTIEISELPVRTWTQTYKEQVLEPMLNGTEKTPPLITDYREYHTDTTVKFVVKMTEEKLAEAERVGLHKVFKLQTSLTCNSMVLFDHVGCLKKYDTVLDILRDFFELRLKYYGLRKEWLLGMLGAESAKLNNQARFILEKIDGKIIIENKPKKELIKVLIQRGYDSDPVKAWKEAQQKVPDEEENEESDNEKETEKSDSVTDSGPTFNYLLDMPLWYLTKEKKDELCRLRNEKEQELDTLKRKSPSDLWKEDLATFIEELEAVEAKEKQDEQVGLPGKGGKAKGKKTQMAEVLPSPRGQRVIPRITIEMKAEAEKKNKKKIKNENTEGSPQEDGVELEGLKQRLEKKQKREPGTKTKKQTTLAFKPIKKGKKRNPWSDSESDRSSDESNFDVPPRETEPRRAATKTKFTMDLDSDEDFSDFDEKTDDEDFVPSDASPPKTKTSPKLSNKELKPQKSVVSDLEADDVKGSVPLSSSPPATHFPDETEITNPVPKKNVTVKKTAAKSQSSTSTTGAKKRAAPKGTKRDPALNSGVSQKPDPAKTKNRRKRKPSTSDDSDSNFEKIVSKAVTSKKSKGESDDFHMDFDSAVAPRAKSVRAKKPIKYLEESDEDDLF

For another assay, the system named is Calf thymus DNA. The experiment in a line: Binding affinity to calf thymus DNA assessed as maximum absorption wavelength shift at pH 7.4 at 10 uM by UV-vis absorption spectroscopy. In kind it is nucleic-acid assay. The following applies: Bos taurus. An outline of the steps:
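Absorption titration at 300 K in a 1 cm cell, background subtracted. Compound was fixed (10 μM per legend; 20 μM in methods) with ct-DNA added up to 15–20 μM in 10 mM phosphate buffer, pH 7.4 (A260/A280 1.82). A buffer-addition control was run. K was taken from the 1/(Af−Aobs) vs 1/[DNA] fit.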

Regarding `Fc1ccc(Nc2nc(Nc3ccc(-c4nc5ccccc5[nH]4)cc3)c3cn[nH]c3n2)cc1`, the CC50 in assay [1] is 19 µM. Further, the TGI in assay [2] turned out to be 6.77 µM; in assay [4], 3.74 µM. Besides, in assay [3], the LC50 (concentration killing 50% of cells) worked out at 28.9 µM. Moreover, the LC50 (lethal concentration, 50% cell kill) in assay [5] is 32.5 µM. Besides, the inhibition entry in assay [6] is “inactive”. In assay [7], the inhibition result is “Active”. Moreover, the Activity with Calf thymus DNA came out at 257 nm.
For the compound `OCCN1CCN(c2nc(Nc3ccc(-c4nc5ccccc5[nH]4)cc3)c3cn[nH]c3n2)CC1`, the CC50 in assay [1] is 7.02 µM. Further, the TGI was found to be 3.59 µM in assay [2] and 3.41 µM in assay [4]. Besides, the LC50 (concentration killing 50% of cells) in assay [3] turned out to be 6.09 µM. Also, the LC50 (lethal concentration, 50% cell kill) in assay [5] was 6.26 µM. The inhibition entry in assay [6] was “inactive”. For the same compound, in assay [7], the inhibition entry is “Active”. In the assay with Calf thymus DNA, the Activity came to 259 nm.

As usually defined, the TGI is the concentration giving total growth inhibition.
